Columns and labels:
Adenosine receptor A1 = target: T1, Adenosine receptor A1 (Bos taurus, UniProt P28190); test: Displacement of [3H]DPCPX from bovine cerebral cortex adenosine A1 receptor; assay type: tissue-based
T1 sequence (P28190 whole entry): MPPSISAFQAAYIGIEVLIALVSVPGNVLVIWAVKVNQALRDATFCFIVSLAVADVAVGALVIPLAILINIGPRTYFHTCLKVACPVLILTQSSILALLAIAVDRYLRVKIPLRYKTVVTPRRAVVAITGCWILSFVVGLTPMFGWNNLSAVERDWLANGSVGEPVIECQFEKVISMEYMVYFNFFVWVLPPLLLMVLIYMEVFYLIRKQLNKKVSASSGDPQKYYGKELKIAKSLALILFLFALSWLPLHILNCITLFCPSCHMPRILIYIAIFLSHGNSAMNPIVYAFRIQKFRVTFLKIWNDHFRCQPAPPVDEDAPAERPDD
How it was run: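 Nonspecific binding defined with CPA. Reaction stopped by dilution with ice-cold 50 mM Tris-HCl, then GF/C filtration and three washes. Bound radioactivity counted by liquid scintillation. Each test repeated until at least three consistent results were obtained and averaged for Ki.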

[1] = target: Adenosine receptor A2a (Homo sapiens) (UniProt P29274); test: Displacement of [3H]ZM-241385 from human recombinant adenosine A2A receptor expressed in CHO cells at 1 uM; assay type: cell-based
How it was run: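 Membranes from CHO cells expressing recombinant human A2A receptor incubated 120 min at 25 °C with 4 nM [3H]ZM241385 and a single compound concentration, in duplicate, in Tris-HCl buffer. Nonspecific binding defined with NECA. Percent inhibition of specific binding recorded.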

[2] = target: T2, Adenosine receptor A3 (Homo sapiens) (UniProt P0DMS8); test: Displacement of [3H]NECA from human recombinant adenosine A3 receptor expressed in CHO cells at 1 uM; assay type: cell-based
T2 sequence (whole entry): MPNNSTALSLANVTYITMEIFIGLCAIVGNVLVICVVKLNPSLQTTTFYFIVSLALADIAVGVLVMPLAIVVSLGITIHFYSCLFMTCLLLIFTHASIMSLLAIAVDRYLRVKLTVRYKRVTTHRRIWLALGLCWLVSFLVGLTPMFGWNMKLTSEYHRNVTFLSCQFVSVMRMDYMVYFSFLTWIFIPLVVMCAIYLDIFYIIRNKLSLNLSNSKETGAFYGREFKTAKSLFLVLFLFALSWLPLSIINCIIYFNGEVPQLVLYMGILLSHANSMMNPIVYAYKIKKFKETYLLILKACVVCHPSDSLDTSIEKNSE
How it was run: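 Membranes from CHO cells expressing recombinant human A3 receptor incubated 120 min at 25 °C with 6 nM [3H]NECA and a single compound concentration, in duplicate, in Tris-HCl buffer. Nonspecific binding defined with R-PIA. Percent inhibition of specific binding recorded.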

Sequence of Adenosine receptor A2a (Homo sapiens) (P29274 whole entry): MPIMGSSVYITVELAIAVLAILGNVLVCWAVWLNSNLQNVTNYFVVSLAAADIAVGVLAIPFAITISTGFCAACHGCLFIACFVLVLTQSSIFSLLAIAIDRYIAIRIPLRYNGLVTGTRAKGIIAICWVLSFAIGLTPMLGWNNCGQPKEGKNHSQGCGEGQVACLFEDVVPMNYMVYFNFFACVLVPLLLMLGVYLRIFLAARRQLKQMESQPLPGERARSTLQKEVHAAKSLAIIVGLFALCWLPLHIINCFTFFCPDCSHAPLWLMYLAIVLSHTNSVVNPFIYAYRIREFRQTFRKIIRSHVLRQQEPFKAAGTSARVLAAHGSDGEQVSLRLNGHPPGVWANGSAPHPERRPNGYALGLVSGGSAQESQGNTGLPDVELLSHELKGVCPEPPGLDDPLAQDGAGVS

| SMILES | Ki (Adenosine receptor A1) [nM] | inhibition [1] [%] | inhibition [2] [%] |
| --- | --- | --- | --- |
| Clc1ccccc1Cn1nnc2c(NC3CCC3)nc(-c3ccccc3)nc21 | 24 | < 50 | < 50 |
| Clc1ccccc1Cn1nnc2c(NC3CCCC3)nc(-c3ccccc3)nc21 | 9 | < 50 | < 50 |
| Fc1ccccc1Cn1nnc2c(NC3CCCC3)nc(-c3ccccc3)nc21 | 6.7 | < 50 | < 50 |
| CCCCNc1nc(-c2ccccc2)nc2c1nnn2Cc1ccccc1Cl | 79 | < 50 | < 50 |
| Fc1ccccc1Cn1nnc2c(NC3CC3)nc(-c3ccccc3)nc21 | 15 | < 50 | < 50 |
| OCCCNc1nc(-c2ccccc2)nc2c1nnn2Cc1ccccc1F | 3.7 | < 50 | < 50 |
| CC(O)CNc1nc(-c2ccccc2)nc2c1nnn2Cc1ccccc1Cl (stereo not given) | 32 | < 50 | < 50 |
| OCCCNc1nc(-c2ccccc2)nc2c1nnn2Cc1ccccc1Cl | 33 | < 50 | < 50 |
| Clc1ccccc1Cn1nnc2c(NC3CCCCC3)nc(-c3ccccc3)nc21 | 34 | < 50 | < 50 |
| CCCCCCNc1nc(-c2ccccc2)nc2c1nnn2Cc1ccccc1F | 25 | < 50 | < 50 |
| Clc1ccccc1Cn1nnc2c(NC3CC3)nc(-c3ccccc3)nc21 | 11 | < 50 | < 50 |
| c1ccc(Cn2nnc3c(NC4CCC4)nc(-c4ccccc4)nc32)cc1 | 5 | < 50 | < 50 |
| CNc1nc(-c2ccccc2)nc2c1nnn2Cc1ccccc1 | 353 | < 50 | < 50 |
| CCCCNc1nc(-c2ccccc2)nc2c1nnn2Cc1ccccc1 | 11 | < 50 | < 50 |
| Fc1ccccc1Cn1nnc2c(NC3CCCCC3)nc(-c3ccccc3)nc21 | 1.15 | < 50 | < 50 |
| OCCCNc1nc(-c2ccccc2)nc2c1nnn2Cc1ccccc1 | 21.4 | < 50 | < 50 |
| CCNc1nc(-c2ccccc2)nc2c1nnn2Cc1ccccc1 | 91 | < 50 | < 50 |
| CCCCCCNc1nc(-c2ccccc2)nc2c1nnn2Cc1ccccc1 | 13.2 | < 50 | < 50 |
| c1ccc(Cn2nnc3c(NC4CCCC4)nc(-c4ccccc4)nc32)cc1 | 11 | < 50 | < 50 |
| CCCNc1nc(-c2ccccc2)nc2c1nnn2Cc1ccccc1 | 37 | < 50 | < 50 |
| OCCNc1nc(-c2ccccc2)nc2c1nnn2Cc1ccccc1 | 38 | < 50 | < 50 |
| FC(F)(F)c1ccccc1Cn1nnc2c(NC3CCCC3)nc(-c3ccccc3)nc21 | 0.6 | < 50 | < 50 |
| CCCCCCNc1nc(-c2ccccc2)nc2c1nnn2Cc1ccccc1Cl | 31 | < 50 | < 50 |
| CNc1nc(-c2ccccc2)nc2c1nnn2Cc1ccccc1Cl | 191 | < 50 | < 50 |
| CCCCNc1nc(-c2ccccc2)nc2c1nnn2Cc1ccccc1C(F)(F)F | 6.5 | < 50 | < 50 |
| c1ccc(Cn2nnc3c(NC4CC4)nc(-c4ccccc4)nc32)cc1 | 11.3 | < 50 | < 50 |

Next, values leading:

| Ki (Adenosine receptor A1) [nM] | inhibition [1] [%] | inhibition [2] [%] | SMILES |
| --- | --- | --- | --- |
| 147 | < 50 | < 50 | OCCCNc1nc(-c2ccccc2)nc2c1nnn2Cc1ccccc1C(F)(F)F |
| 11 | < 50 | < 50 | CCNc1nc(-c2ccccc2)nc2c1nnn2Cc1ccccc1F |
| 4.3 | < 50 | < 50 | CCCCNc1nc(-c2ccccc2)nc2c1nnn2Cc1ccccc1F |
| – | < 50 | < 50 | CC(O)CNc1nc(-c2ccccc2)nc2c1nnn2Cc1ccccc1C(F)(F)F (stereo not given) |
| – | < 50 | < 50 | CCCCCCNc1nc(-c2ccccc2)nc2c1nnn2Cc1ccccc1C(F)(F)F |
| 7.8 | < 50 | < 50 | FC(F)(F)c1ccccc1Cn1nnc2c(NC3CC3)nc(-c3ccccc3)nc21 |
| 116 | < 50 | < 50 | OCCNc1nc(-c2ccccc2)nc2c1nnn2Cc1ccccc1Cl |
| 7.5 | < 50 | < 50 | CC(O)CNc1nc(-c2ccccc2)nc2c1nnn2Cc1ccccc1 (stereo not given) |
| 54 | < 50 | < 50 | OCCNc1nc(-c2ccccc2)nc2c1nnn2Cc1ccccc1F |
| 463 | < 50 | < 50 | CCNc1nc(-c2ccccc2)nc2c1nnn2Cc1ccccc1Cl |
| 25 | < 50 | < 50 | CNc1nc(-c2ccccc2)nc2c1nnn2Cc1ccccc1F |
| 14.9 | < 50 | < 50 | CNc1nc(-c2ccccc2)nc2c1nnn2Cc1ccccc1C(F)(F)F |
| 6.8 | < 50 | < 50 | FC(F)(F)c1ccccc1Cn1nnc2c(NC3CCCCC3)nc(-c3ccccc3)nc21 |
| – | < 50 | < 50 | OCCNc1nc(-c2ccccc2)nc2c1nnn2Cc1ccccc1C(F)(F)F |
| 101 | < 50 | < 50 | CCCNc1nc(-c2ccccc2)nc2c1nnn2Cc1ccccc1Cl |
| – | < 50 | < 50 | CCCNc1nc(-c2ccccc2)nc2c1nnn2Cc1ccccc1C(F)(F)F |
| 3.2 | < 50 | < 50 | CCCNc1nc(-c2ccccc2)nc2c1nnn2Cc1ccccc1F |
| 4.8 | < 50 | < 50 | CC(O)CNc1nc(-c2ccccc2)nc2c1nnn2Cc1ccccc1F (stereo not given) |
| – | < 50 | < 50 | CCNc1nc(-c2ccccc2)nc2c1nnn2Cc1ccccc1C(F)(F)F |

From ChEMBL document CHEMBL1144486, “Synthesis, biological activity and molecular modelling of new trisubstituted 8-azaadenines with high affinity for A1 adenosine receptors” (Eur J Med Chem, 2007)
